Screening data: PubChem, several laboratories
Hits are enriched below; roughly 2.2% of the tested compounds scored in any of these assays.
ASAP1 GAP inh: blocks human ASAP1-stimulated Arf1 GTP hydrolysis; GDP FP detection; inhibition, % at 16.5 µM; 0.19% of 360,000 active; AID 624377; in the data active = inhibition above about 25%
Target sequence (Q9ULH1 325-724 limits assumed): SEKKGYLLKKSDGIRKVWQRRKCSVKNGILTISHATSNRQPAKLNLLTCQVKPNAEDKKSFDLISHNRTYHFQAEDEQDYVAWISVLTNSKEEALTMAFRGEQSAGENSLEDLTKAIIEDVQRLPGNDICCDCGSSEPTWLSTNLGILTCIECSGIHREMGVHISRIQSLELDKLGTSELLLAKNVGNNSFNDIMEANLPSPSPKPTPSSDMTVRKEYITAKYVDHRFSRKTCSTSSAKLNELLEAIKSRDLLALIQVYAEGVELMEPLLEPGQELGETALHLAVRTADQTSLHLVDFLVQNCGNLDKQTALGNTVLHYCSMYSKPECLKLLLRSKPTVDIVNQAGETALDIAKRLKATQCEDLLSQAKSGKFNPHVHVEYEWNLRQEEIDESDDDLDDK
Exocytosis inh: lytic granule exocytosis inhibition; TALL-104 LAMP-1 surface exposure, flow cytometry; cells stimulated with thapsigargin and PMA; inhibition, % at 10 µM; 0.66% of 360,000 active;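 active = inhibition above about 55%, limit read from the data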
CendR NRP1 mod: modulators of CendR peptide binding to human neuropilin-1; O14786; FAM-RPARPAR peptide binding to NRP-1, fluorescence polarization; inhibition, % at 25 µM; 0.85% of 360,000 active; AID 602438;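 active = inhibition or corrected inhibition above about 18%, plus a signal ratio from 0.5 to 1.5, limit read from the data, passing the limit was not always enough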
V-ATPase pH: alters yeast V-ATPase proton transport; 0.37% of 350,000 active; S. cerevisiae, pHLuorin cytosolic pH fluorescence; response, % at 10 µM; in the data active = response mostly above about 7.3%, no sharp cut-off; inactive = mostly below about 5.4%; note: actives read high
ARFGAP1 inhibitor: rat ARFGAP1 inhibition; 0.26% of 360,000 active; inhibition, % at 16.5 µM; Q62848; Arfgap1-stimulated ARF1 GTP hydrolysis, GDP FP detection;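 active = inhibition above a per-plate limit, mean inhibition of low control wells plus 3 SD, cut at about 25% in these data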
Target sequence (Q62848 1-136 limits assumed): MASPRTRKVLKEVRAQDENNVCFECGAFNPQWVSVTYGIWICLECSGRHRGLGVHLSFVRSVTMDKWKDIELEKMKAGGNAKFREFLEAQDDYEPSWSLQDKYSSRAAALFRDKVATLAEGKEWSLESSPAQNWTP
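Assay system: purified rat His6-Arfgap1 residues 1-136 (GAP domain); Reagent: human Δ17 ARF1 bound to GTP; Dosing: 16.5 µM single point, 1.26% DMSO; Times: GTP hydrolysis reaction 2 h at 25 °C; Signal: FP, GDP Alexa 633 tracer displaced from anti-GDP antibody, 620/688 nm; Measure: % inhibition from polarization.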
Large screens that a line does not name were inactive.

CC(Sc1nnc(-c2ccc(C(C)(C)C)cc2)n1C)C(N)=O (configuration not stated)	CendR NRP1 mod 24
O=C(Cc1ccccc1)NCC(=O)N1CCN(c2ccc(F)cc2)CC1	CendR NRP1 mod 26
O=C(c1ccc(-c2ccccc2)cc1)N1CCN(c2ccc3c(c2)C2CC3CCN2C(=O)OCc2ccccc2)CC1 (configuration not stated)	CendR NRP1 mod 32 (no result: V-ATPase pH)
CCOc1ccc(CN(C)c2nc(-c3cccnc3)nc3ccccc23)cc1OC	V-ATPase pH 15.7
CCCCC#Cc1cncc(C(=O)N/N=C/c2cccc(OC)c2)c1	CendR NRP1 mod 38
CCOC(=O)N1CCC(Nc2c(NCCN3CCN(Cc4ccccc4)CC3)c(=O)c2=O)CC1	V-ATPase pH 14.1 (no result: ASAP1 GAP inh, ARFGAP1 inhibitor)
Cc1cc(C)c(S(=O)(=O)ON2C(=O)c3ccccc3C2=O)cc1C	none
Cc1ccc(NC(=S)N(CCCN2CCCC2)Cc2cccn2Cc2ccc(Cl)cc2)cc1Cl	Exocytosis inh 65
O=C(CSc1nnc(CNC(=O)c2ccccc2)o1)NCc1ccccc1Cl	none
O=S(=O)(Nc1cccc(S(=O)(=O)N2CCCC2)c1)c1ccc(F)cc1	none
O=C(CCn1cncn1)N1CCCC(N2CCN(c3cccc(C(F)(F)F)c3)CC2)C1 (configuration not stated)	none
CC(=O)N1CCN(C(=S)c2ccc([N+](=O)[O-])cc2)CC1	CendR NRP1 mod 18
O=C(CSCc1ccccc1)Nc1ccc(S(=O)(=O)N2CCOCC2)cc1	CendR NRP1 mod 27
O=C(CCSc1nnc2ccccn12)Nc1ccc2c(c1)OCO2	CendR NRP1 mod 23
Cc1ccc(-n2c(C)cc(C(=O)Cn3nc(C(=O)O)c4ccccc4c3=O)c2C)cc1	none
O=C1/C(=C/Nc2cccc([N+](=O)[O-])c2)CCc2ccccc21	Exocytosis inh 89
O=C(CSc1n[nH]c(=O)[nH]c1=O)c1ccc(Cl)cc1Cl	none
Cc1cc(C)c(S(=O)(=O)c2cccc(Cl)c2)c(Cl)n1	CendR NRP1 mod 33
CCN(CC)Cc1c(O)ccc2c(C)c(CC(=O)OC)c(=O)oc12	CendR NRP1 mod 47
Cc1cc(NC(=O)COC(=O)c2cc(S(=O)(=O)N(C)C)ccc2Cl)no1	CendR NRP1 mod 29
S=C(NCc1ccc(Cl)cc1)NC1CCN(Cc2ccccc2)CC1	none
CS(=O)(=O)N(CC(=O)Nc1ccccc1-c1ccccc1)c1cccc(F)c1	CendR NRP1 mod 27
Cc1cc(NC(=O)NC(=O)c2ccccc2NC(=O)CN)ccc1Oc1ncc(Br)cn1	none
CCOC(=O)c1[nH]c2ccc(OC)cc2c1NC(=O)CN1CCSCC1	V-ATPase pH 25
Nc1nc(-c2ccc(Br)s2)c(Br)s1	CendR NRP1 mod 30
Cc1cccn2c(=O)c(/C=C(\C#N)C(=O)NC3CCS(=O)(=O)C3)c(Oc3ccc(F)cc3)nc12 (configuration not stated)	Exocytosis inh 74
CCOC(=O)c1c(C)oc2ccc(O)c(CN(C)C)c12	none
CC(=O)C[C@H]1c2cc(C(F)(F)F)ccc2S(=O)(=O)N1C1CCCCC1	CendR NRP1 mod 26.9
O=C(C(=O)N1CCN(C(=O)Cc2ccccc2)CC1)c1cccc(C(F)(F)F)c1	none (no result: Exocytosis inh, CendR NRP1 mod, V-ATPase pH)
COc1ccc(S(=O)(=O)Nc2ccc(N3CCOCC3)cc2)cc1[N+](=O)[O-]	CendR NRP1 mod 25
Cn1c(=O)c2c(nc(N3CCN(Cc4ccccc4)CC3)n2CCCc2ccccc2)n(C)c1=O	none
CCCCCc1c(-c2cccc(Cl)c2)ncn1CCc1ccccc1OC	CendR NRP1 mod 23 (no result: V-ATPase pH)
Cc1ccc(S(=O)(=O)N2c3ccc(S(N)(=O)=O)cc3CC2C)cc1 (configuration not stated)	CendR NRP1 mod 22
Cn1c(O)c(N=NC(=N)N)c2ccccc21	none
C=CCN1C(=O)c2n[nH]c(C(C)C)c2C1c1ccc2c(c1)OCO2 (configuration not stated)	none (no result: Exocytosis inh, CendR NRP1 mod, V-ATPase pH)
CCOc1ccccc1NC(=O)CCNC(=O)C1CCN(S(=O)(=O)c2ccccc2)CC1	none (no result: V-ATPase pH)
CCCCNC(=O)C1C(c2ccc(C(F)(F)F)cc2)=Nc2ccccc2N1C(=O)c1cccc(C(F)(F)F)c1 (configuration not stated)	none (no result: V-ATPase pH)
Cc1[nH]n(-c2ccccc2)c(=O)c1C(c1ccc(O)c([N+](=O)[O-])c1)c1c(C)[nH]n(-c2ccccc2)c1=O	none
O=C(NCc1ccccc1)C1CCC1	CendR NRP1 mod 40
N#Cc1ccccc1OCC(=O)OCC(=O)N1CCCC1	CendR NRP1 mod 19
COC(=O)c1cn(C(=O)c2ccc(C)cc2)c2ccccc12	none
Cc1cc(C)n2c(Nc3ccc4c(c3)OCCO4)c(-c3ccccn3)nc2n1	CendR NRP1 mod 21 (no result: V-ATPase pH)
Cc1c(Cl)cccc1NC(=O)CCCn1cnc([N+](=O)[O-])n1	none
Cc1ccc(S(=O)(=O)N2CCOCC2)cc1NC(=O)CNc1ccccc1N1CCCC1=O	V-ATPase pH 22.0
COc1ccc(CCNc2oc(Cc3cccc4ccccc34)nc2C#N)cc1OC	none
C[C@H](CO)N1C[C@H](C)[C@@H](CN(C)S(=O)(=O)c2ccccc2)Oc2c(NC(=O)C3CCCCC3)cccc2C1=O	none
CC(=O)C1=C(C)N(Cc2ccc(F)cc2)C(=S)NC1c1cccc(F)c1 (configuration not stated)	none (no result: Exocytosis inh, CendR NRP1 mod, V-ATPase pH)
NS(=O)(=O)c1ccc(NC(=O)c2cccc3cc4ccccc4nc23)cc1	none
N#CC1=C(S)N=C(N)C(c2nc(-c3ccccc3)cs2)C12CCCC2 (configuration not stated)	Exocytosis inh 70
CC(=O)Oc1ccc2c(c1)c(C(C)=O)c(C)n2C	V-ATPase pH 18
CC(=O)c1cccc(NC(=O)CCC(=O)c2ccc(F)cc2)c1	none
Cc1[nH]n(-c2ccccc2)c(=O)c1C(C[N+](=O)[O-])c1ccccc1Cl (configuration not stated)	CendR NRP1 mod 31
COc1ccccc1Nc1nc2cc(C)ccc2cc1C#N	none
O=C(/C=C/c1ccc([N+](=O)[O-])cc1)c1ccccc(=O)c1O	Exocytosis inh 56
CCC(=O)NCc1csc(-c2cccs2)n1	none
COc1ccc(NC(=O)CN2CCN(c3c(C)cc(C)cc3C)CC2)cc1	CendR NRP1 mod 37
COCC1OC(OC(C)C(O)c2cnc3nc(N)[nH]c(=O)c3n2)C(O)C(OC)C1O (configuration not stated)	none (no result: V-ATPase pH)
O=C(NCC1CCN(C(=O)C(=O)c2cccs2)CC1)c1ccc2ccccc2c1	none (no result: Exocytosis inh, CendR NRP1 mod, V-ATPase pH)
C=CCn1c(=N)c(C#N)cc2c(=O)n3ccccc3nc21	CendR NRP1 mod 36
Cn1c(N)c(C(=O)COC(=O)CCCc2nc3ccccc3s2)c(=O)n(C)c1=O	none
CC(C)C1C(C#N)=C(N)Oc2n[nH]c(-c3ccc4ccccc4c3)c21 (configuration not stated)	CendR NRP1 mod 27
O=C(CCNC(=O)c1ccc(Br)cc1)NCCCSc1ccccc1	none
CCc1c(C)nc2ncnn2c1N1CCCC(C(=O)NCc2ccc3c(c2)OCO3)C1 (configuration not stated)	none
